Measurements taken from ChEMBL document CHEMBL1212857, “Syntheses and pharmacological characterization of novel thiazole derivatives as potential mGluR5 PET ligands” (Bioorg Med Chem, 2010).
Values belong to the compound of their own block, whether it stands above or below them.

Assays:
[1] = biological target: Metabotropic glutamate receptor 5 (Rattus norvegicus, UniProt P31424); test: Displacement of [3H]M-MPEP from mGluR5 in Sprague-Dawley rat brain membranes (cerebellum removed) after 45 mins by liquid scintillation counting
Brain = test: Drug uptake in Sprague-Dawley rat brain slices at 0.5 to 5 nM after 45 mins by autoradiography in presence of 500 nM of ABP688; type: ADME, tissue-based; details: 0.75 h, 0.005 µM
Procedure, shortened: (§1)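 Frozen rat brain slices thawed 30 min at rt, preincubated 10 min at 4 °C in HEPES–BSA buffer pH 7.4, then covered with 0.5 or 5 nM [18F] tracer for 45 min at rt in a humid chamber. Blocking was by co-incubation with excess unlabeled ABP688. Washes were 3×3 min in HEPES buffer and 2×5 s in water at 4 °C, followed by 40 min drying and 7 min phosphor-plate exposure.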

[2] = Lipophilicity, log D of the compound at pH 7.4 by shake flask method; type: physicochemical; details: buffer
Procedure, shortened: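 Shake-flask log D (n = 5): [18F] tracer (80 kBq) added to 0.5 mL 1-octanol and 0.5 mL phosphate buffer pH 7.4, each pre-saturated with the other. Mixed 15 min, centrifuged at 5000g for 5 min, and radioactivity in each phase gamma-counted.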

[3] = Metabolic stability in rat liver microsomes assessed as compound remaining after 60 mins by UPLC analysis; type: ADME, Microsome; details: read-out: Stability
Procedure, shortened: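 Pooled rat liver microsomes (0.52 mg/mL protein). Tracer (20–50 nM) preincubated 5 min with 10 mM NADPH in 0.1 M phosphate pH 7.4 at 37 °C before microsomes were added; testosterone served as positive control and boiled microsomes as negative control. Reactions quenched with ice-cold acetonitrile at 0, 15, 30 and 60 min, centrifuged, and supernatant run by UPLC.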

Hippocampus = test: Drug uptake in Sprague-Dawley rat hippocampus at 0.5 to 5 nM after 45 mins by autoradiography; type: ADME, tissue-based; details: 0.75 h, 0.005 µM
Procedure, shortened: as §1

Plasma [4] = test: Metabolic stability in human plasma after 120 mins by UPLC analysis; type: ADME, cell-free; details: 2 h
Procedure, shortened: (§2)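 [18F] tracer in ethanol added to human or rat plasma and incubated at 37 °C for 120 min. Aliquots taken at 0, 30, 60, 90 and 120 min into ice-cold acetonitrile, centrifuged (5000g, 4 °C, 10 min), and supernatant analysed by radio-UPLC.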

Plasma [5] = test: Metabolic stability in rat plasma after 120 mins by UPLC analysis; type: ADME, cell-free; details: 2 h
Procedure, shortened: as §2

Striatum = test: Drug uptake in Sprague-Dawley rat striatum at 0.5 to 5 nM after 45 mins by autoradiography; type: ADME, tissue-based; details: 0.75 h, 0.005 µM
Procedure, shortened: as §1

Cortex = test: Drug uptake in Sprague-Dawley rat cortex at 0.5 to 5 nM after 45 mins by autoradiography; type: ADME, tissue-based; details: 0.75 h, 0.005 µM
Procedure, shortened: as §1

Metabotropic glutamate receptor 5, sequence (P31424 whole entry): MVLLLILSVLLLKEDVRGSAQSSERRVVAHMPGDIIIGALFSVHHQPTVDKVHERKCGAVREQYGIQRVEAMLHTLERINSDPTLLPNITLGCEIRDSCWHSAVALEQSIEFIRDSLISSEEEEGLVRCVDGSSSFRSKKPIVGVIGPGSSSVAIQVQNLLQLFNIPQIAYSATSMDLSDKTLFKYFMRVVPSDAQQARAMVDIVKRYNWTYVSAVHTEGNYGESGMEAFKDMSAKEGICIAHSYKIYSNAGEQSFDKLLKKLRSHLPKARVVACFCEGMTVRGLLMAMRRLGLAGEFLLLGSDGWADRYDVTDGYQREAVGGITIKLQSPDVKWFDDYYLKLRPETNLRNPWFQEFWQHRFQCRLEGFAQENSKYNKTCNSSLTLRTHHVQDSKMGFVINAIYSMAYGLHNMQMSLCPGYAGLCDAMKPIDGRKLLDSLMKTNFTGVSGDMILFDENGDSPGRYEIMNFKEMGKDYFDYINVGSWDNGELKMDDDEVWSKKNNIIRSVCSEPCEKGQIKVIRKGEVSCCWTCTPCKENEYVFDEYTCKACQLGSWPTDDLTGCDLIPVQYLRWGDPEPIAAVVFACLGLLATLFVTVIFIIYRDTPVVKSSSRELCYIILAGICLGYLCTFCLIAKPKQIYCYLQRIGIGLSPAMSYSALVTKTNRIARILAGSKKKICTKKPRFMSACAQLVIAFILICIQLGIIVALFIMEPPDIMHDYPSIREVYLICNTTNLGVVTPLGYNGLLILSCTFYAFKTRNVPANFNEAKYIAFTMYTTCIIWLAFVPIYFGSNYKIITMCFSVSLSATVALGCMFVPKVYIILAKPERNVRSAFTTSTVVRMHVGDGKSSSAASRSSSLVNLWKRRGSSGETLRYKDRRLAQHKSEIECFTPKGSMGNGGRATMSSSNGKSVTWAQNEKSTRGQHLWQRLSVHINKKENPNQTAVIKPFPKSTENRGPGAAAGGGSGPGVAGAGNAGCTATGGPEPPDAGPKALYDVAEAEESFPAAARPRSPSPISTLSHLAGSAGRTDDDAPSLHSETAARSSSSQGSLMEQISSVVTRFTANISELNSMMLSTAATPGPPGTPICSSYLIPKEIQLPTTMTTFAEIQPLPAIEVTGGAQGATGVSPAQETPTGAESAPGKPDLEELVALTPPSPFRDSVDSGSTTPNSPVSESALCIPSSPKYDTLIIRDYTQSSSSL

SMILES: FCCOCCO/N=C1/C=C(C#Cc2cscn2)CCC1
Ki [1]: 36 nM

SMILES: CO/N=C1/C=C(C#Cc2csc(C[18F])n2)CCC1
Drug uptake (Brain): Not Active | logD [2]: 1.6 | remaining at 1 h [3]: 93% | Drug uptake (Hippocampus): Active | Stability (Plasma [4]): Stable | Stability (Plasma [5]): Stable | Drug uptake (Striatum): Active | Drug uptake (Cortex): Active

Results, then the compound that gave them:

Ki [1]: 5.5 nM
SMILES: CO/N=C1/C=C(C#Cc2csc(CF)n2)CCC1

Ki [1]: 21.9 nM
SMILES: Cc1nc(C#CC2=C/C(=N/OCCOCCF)CCC2)cs1

Ki [1]: 20.3 nM
SMILES: CO/N=C1/C=C(C#Cc2nccs2)CCC1
